From ChEMBL document CHEMBL4219174, “Synthesis and evaluation of 2,9-disubstituted 8-phenylthio/phenylsulfinyl-9H-purine as new EGFR inhibitors” (Bioorg Med Chem, 2018) come the findings set out here.

Series [1] has as its system HCC827. Briefly: Antiproliferative activity against human HCC827 cells after 72 hrs by MTT assay. In kind it is functional, cell-based. Conditions: HCC827, 72 h.
A further series has as its system NCI-H1975. Nature of the series: Antiproliferative activity against human NCI-H1975 cells after 72 hrs by MTT assay. Conditions: NCI-H1975, 72 h. The series is classed as functional, cell-based. (Formazan colour is commonly taken as a measure of viable cells.)
Series [2] concerns HCC827. Nature of the series: Antiproliferative activity against human HCC827 cells at 1 uM after 72 hrs by MTT assay relative to control. The series is classed as functional. Conditions: for Emax at 1 µM: Homo sapiens, HCC827, 72 h. The method in brief: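 Human lung carcinoma HCC827 cells (EGFR Del E746-A750) were tested by MTT colorimetric assay, with gefitinib and AZD9291 as positive controls. The read-out was percent growth inhibition at a single fixed concentration.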

The test system of another series is A549. Briefly: Antiproliferative activity against human A549 cells after 72 hrs by MTT assay. In kind it is functional, cell-based. The settings on record: A549, 72 h.
A short description of series [3]: Selectivity ratio of IC50 for human A549 cells to IC50 for human HCC827 cells. In kind it is functional.
The target in series [4] is Epidermal growth factor receptor (Homo sapiens, UniProt P00533, C797S/L858R/T790M). Nature of the series: Inhibition of EGFR L858R/T790M/C797S triple mutant (unknown origin) using poly (Glu, Tyr) as substrate after 40 mins by kinase-glo plus luminescence assay. For orientation: Kinase-Glo reads ATP consumption through a luciferase reaction.
Chain of Epidermal growth factor receptor (Homo sapiens, UniProt P00533, C797S/L858R/T790M) (P00533 25-1210 T790M/C797S/L858R limits assumed): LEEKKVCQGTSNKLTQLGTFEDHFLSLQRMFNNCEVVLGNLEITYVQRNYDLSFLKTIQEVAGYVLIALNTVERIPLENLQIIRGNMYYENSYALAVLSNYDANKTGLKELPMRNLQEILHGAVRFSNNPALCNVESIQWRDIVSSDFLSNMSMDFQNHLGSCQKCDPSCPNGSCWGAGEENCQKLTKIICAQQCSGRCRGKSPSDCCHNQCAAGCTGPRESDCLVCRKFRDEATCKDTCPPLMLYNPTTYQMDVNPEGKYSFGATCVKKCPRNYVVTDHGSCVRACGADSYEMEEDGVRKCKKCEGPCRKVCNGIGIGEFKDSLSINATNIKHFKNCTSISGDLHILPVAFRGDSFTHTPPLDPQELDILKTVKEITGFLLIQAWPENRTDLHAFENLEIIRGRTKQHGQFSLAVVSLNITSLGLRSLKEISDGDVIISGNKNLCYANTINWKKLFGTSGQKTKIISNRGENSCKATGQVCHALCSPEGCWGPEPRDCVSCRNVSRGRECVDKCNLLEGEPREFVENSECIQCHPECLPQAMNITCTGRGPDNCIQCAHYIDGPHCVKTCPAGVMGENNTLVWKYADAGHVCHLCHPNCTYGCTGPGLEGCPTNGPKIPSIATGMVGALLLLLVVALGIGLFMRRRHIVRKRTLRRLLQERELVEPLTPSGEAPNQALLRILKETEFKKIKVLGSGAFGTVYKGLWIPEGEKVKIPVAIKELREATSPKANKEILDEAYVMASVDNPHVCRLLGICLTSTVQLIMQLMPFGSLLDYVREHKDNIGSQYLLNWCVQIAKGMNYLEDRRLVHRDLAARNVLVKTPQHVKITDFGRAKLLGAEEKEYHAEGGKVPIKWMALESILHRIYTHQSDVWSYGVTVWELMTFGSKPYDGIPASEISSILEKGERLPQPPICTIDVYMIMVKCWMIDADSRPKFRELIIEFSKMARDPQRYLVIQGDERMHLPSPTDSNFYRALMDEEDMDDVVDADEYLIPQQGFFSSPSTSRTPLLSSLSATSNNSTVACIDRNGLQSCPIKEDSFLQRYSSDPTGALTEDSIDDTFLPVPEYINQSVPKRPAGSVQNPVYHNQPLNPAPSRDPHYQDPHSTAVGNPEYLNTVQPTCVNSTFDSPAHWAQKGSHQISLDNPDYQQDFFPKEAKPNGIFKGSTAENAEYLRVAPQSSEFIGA
A short description of series [5]: Selectivity ratio of IC50 for human NCI-H1975 cells to IC50 for human HCC827 cells. The series is classed as functional.
Series [6] concerns the target Epidermal growth factor receptor (Homo sapiens, UniProt P00533, L858R/T790M). Nature of the series: Inhibition of EGFR L858R/T790M double mutant (unknown origin) using poly (Glu, Tyr) as substrate after 40 mins by kinase-glo plus luminescence assay.
For series [7], the target named is T1, Epidermal growth factor receptor (Homo sapiens, UniProt P00533). Nature of the series: Inhibition of wild type EGFR (unknown origin) using poly (Glu, Tyr) as substrate after 40 mins by kinase-glo plus luminescence assay.
T1 sequence (P00533 whole entry): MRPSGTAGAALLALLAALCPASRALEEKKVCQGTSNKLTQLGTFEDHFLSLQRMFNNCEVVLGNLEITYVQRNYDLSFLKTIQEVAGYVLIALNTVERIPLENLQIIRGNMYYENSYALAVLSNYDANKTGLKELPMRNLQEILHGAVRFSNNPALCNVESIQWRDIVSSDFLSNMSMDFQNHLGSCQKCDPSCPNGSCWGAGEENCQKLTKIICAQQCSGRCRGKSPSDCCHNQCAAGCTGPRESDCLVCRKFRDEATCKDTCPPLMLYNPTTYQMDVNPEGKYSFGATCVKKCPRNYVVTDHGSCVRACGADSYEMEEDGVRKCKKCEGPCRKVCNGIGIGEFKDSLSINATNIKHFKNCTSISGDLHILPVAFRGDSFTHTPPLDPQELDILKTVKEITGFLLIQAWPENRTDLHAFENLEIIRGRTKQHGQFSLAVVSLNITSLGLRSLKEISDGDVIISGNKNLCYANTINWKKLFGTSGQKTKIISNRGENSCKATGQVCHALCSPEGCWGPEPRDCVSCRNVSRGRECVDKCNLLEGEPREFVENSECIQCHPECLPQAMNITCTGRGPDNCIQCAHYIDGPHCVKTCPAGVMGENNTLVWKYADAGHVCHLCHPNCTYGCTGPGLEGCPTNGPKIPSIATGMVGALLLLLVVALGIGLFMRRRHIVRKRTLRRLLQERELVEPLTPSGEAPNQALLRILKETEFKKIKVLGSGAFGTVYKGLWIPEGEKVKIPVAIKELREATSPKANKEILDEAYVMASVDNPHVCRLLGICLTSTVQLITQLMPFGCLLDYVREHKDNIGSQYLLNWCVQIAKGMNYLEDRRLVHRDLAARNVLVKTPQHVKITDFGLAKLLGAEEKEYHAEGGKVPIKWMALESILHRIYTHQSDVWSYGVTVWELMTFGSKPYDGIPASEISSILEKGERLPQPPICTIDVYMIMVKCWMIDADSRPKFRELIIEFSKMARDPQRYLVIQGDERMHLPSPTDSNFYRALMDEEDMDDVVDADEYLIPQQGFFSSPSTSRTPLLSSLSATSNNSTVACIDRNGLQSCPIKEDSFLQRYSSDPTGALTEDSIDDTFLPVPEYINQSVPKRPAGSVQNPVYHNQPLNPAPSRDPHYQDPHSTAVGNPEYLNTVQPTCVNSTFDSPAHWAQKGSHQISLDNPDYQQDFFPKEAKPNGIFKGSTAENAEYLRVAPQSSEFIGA
The test system of series [8] is HCC827. Nature of the series: Anti-tumor activity against human HCC827 cells xenografted in nude Balb/c mouse assessed as tumor growth inhibition at 5 mg/kg, po administered once daily for 20 days measured once in three days till day 21. The series is classed as functional, organism-based. The method in brief:
(§1)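 HCC827 (EGFR Del E746-A750) xenografts in nude mice, n = 6 per group. Oral dosing at 1 or 5 mg/kg once daily for 20 days, compared against a vehicle group. Read-outs were tumor growth curves and body weight over the treatment period, plus final tumor weight after 20 days. Significance was tested vs vehicle.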
Background: Xenograft models place foreign cells or tissue in a host animal.

Series [9] deals with T1, Epidermal growth factor receptor. Nature of the series: Inhibition of EGFR auto-phosphorylation in human HCC827 cells after 8 hrs by Western blot analysis. The series is classed as cell-based.
Another series has as its system Mus musculus. Briefly: Toxicity in nude Balb/c mouse xenografted with human HCC827 cells assessed as increase in body weight at 5 mg/kg, po administered once daily for 20 days measured every day till day 21. The series is classed as organism-based. The settings on record: in vivo, 480 h. Put shortly: as §1

SMILES strings stand for the structures. pIC50: −log10 of the molar value. Calls of active or inactive are those of the source. No cut-off for these calls is given here.

Chain of Epidermal growth factor receptor (Homo sapiens, UniProt P00533, L858R/T790M) (P00533 25-1210 T790M/L858R limits assumed): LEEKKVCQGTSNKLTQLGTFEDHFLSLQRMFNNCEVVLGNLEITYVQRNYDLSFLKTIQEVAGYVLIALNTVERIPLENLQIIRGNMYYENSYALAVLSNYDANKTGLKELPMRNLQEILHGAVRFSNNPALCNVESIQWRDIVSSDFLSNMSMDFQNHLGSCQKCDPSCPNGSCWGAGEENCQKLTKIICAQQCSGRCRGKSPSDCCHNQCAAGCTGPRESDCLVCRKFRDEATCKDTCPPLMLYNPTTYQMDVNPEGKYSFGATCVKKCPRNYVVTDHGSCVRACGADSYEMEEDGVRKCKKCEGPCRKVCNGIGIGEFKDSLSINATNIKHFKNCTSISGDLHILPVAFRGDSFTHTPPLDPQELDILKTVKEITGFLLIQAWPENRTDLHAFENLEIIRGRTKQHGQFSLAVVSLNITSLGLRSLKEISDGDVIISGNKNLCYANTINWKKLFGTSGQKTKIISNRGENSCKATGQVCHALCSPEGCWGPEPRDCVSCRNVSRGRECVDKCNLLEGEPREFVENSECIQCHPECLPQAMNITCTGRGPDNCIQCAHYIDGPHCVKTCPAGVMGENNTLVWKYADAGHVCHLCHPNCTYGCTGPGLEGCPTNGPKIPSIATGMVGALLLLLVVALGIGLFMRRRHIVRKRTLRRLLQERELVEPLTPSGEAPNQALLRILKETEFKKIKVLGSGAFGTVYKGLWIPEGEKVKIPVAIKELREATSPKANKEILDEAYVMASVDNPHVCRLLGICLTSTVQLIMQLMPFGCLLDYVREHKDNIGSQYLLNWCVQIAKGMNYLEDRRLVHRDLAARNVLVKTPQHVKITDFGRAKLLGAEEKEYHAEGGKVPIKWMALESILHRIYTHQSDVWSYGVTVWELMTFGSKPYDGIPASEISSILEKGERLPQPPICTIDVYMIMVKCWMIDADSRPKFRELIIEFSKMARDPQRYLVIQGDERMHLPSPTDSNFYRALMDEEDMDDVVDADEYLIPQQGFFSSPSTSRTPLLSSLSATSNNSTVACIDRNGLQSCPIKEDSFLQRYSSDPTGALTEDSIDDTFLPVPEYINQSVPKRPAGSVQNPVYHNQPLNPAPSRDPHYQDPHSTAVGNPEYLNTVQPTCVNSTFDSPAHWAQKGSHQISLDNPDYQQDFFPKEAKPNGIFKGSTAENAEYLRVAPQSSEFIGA

Regarding `CN1CCN(c2ccc(Nc3ncc4nc(SCc5ccccc5)n(C5CCOCC5)c4n3)cc2)CC1`, in the series on HCC827 [1], the pIC50 – broadly, −log10 of the IC50, conventionally taken in molar units – is 6.97.

For `C=CC(=O)Nc1cc(Nc2nccc(-c3cn(C)c4ccccc34)n2)c(OC)cc1N(C)CCN(C)C` [OSIMERTINIB], the pIC50 in the series on NCI-H1975 is […]; in the series on HCC827 [1], 7.37 to 7.60; with A549 it was 6.31. The Emax in the series on HCC827 [2] was found to be […].

Turning to `CN1CCN(c2ccc(Nc3ncc4nc([S+]([O-])c5ccccc5)n(C5CCOCC5)c4n3)cc2)CC1` (stereo not drawn), the pIC50 in the series with HCC827 [1] was 6.39.

With `CN1CCN(c2ccc(Nc3ncc4nc([S+]([O-])c5ccccc5)n(C5CC5)c4n3)cc2)CC1` (stereo not drawn), in the series with HCC827 [1], the pIC50 is 5.79.

`CN1CCN(c2ccc(Nc3ncc4nc(SCc5cccnc5)n(C5CC5)c4n3)cc2)CC1` had a pIC50 in the series with HCC827 [1] of 5.05.

As for `CN1CCN(c2ccc(Nc3ncc4nc(Sc5ccccc5)n([C@H]5CC[C@H](O)CC5)c4n3)cc2)CC1`, the negative logarithm of the IC50 (pIC50) is 5.88 with NCI-H1975, 6.28 in [4], 7.32 to 7.37 in the series on HCC827 [1] and 6.37 in the series on A549. The “Ratio IC50” value in series [3] was 10; in series [5], 31.

`CN(C)CCOc1ccc(Nc2ncc3nc(Sc4ccc(F)cc4)n(C4CCOCC4)c3n2)cc1`: the negative-log IC50 (pIC50) was 5.20 in the series on NCI-H1975; 6.72 in series [6]; 6.94 in series [4]; 8.60 in series [7]; 7.32 in the series on HCC827 [1]; 5.31 in the series with A549. Besides, the figures for the “Ratio IC50” value in series [3] and in series [5] were 101 and 131, respectively.

`CC(C)n1c(Sc2ccccc2)nc2cnc(Nc3ccc(N4CCN(C)CC4)cc3)nc21` showed a negative-log IC50 (pIC50) with HCC827 [1] of 6.54.

With `CN(C)CCOc1ccc(Nc2ncc3nc([S+]([O-])c4ccccc4)n(C4CCOCC4)c3n2)cc1` (stereo not drawn), the values for the pIC50 with NCI-H1975, with HCC827 [1] and in the series on A549 were below 5.00, 7.30 and below 5.00, respectively. Moreover, the “Ratio IC50” value in series [3] and in series [5] was above 198 each time.

In turn, `CN1CCN(c2ccc(Nc3ncc4nc(SCc5cccnc5)n(C5CCOCC5)c4n3)cc2)CC1` gave a pIC50 with HCC827 [1] of 6.30.

The compound `CN1CCN(c2ccc(Nc3ncc4nc([S+]([O-])Cc5ccccc5)n(C5CCOCC5)c4n3)cc2)CC1` (stereo not drawn) had a pIC50 with HCC827 [1] of 6.36.

`CN(C)CCOc1ccc(Nc2ncc3nc([S+]([O-])c4ccc(F)cc4)n(C4CCOCC4)c3n2)cc1` (stereo not drawn) had a pIC50 in the series on HCC827 [1] of 6.26.

In turn, `CN1CCN(c2ccc(Nc3ncc4nc([S+]([O-])Cc5cccnc5)n(C5CCOCC5)c4n3)cc2)CC1` (stereo not drawn) showed a negative logarithm of the IC50 (pIC50) in the series with HCC827 [1] below 5.00.

Regarding `CN1CCN(c2ccc(Nc3ncc4nc(SCc5cccnc5)n(C5CCCC5)c4n3)cc2)CC1`, the pIC50 in the series on HCC827 [1] is 6.29.

As to `CN(C)CCOc1ccc(Nc2ncc3nc(Sc4ccccc4)n(C4CCOCC4)c3n2)cc1`, the pIC50 in the series with NCI-H1975 was 5.02; in [4] it was 6.25; with HCC827 [1], 7.35; in the series with A549, below 5.00. For the same compound, the results for the “Ratio IC50” value in series [3] and in series [5] were above 226 and 217, respectively. This compound had an Emax at 1 µM in the series with HCC827 [2] of 78%.

As to `CN(C)C1CCN(c2ccc(Nc3ncc4nc(Sc5ccccc5)n(C5CCOCC5)c4n3)cc2)CC1`, the negative-log IC50 (pIC50) with NCI-H1975 was 5.30; in series [6], 6.98; in series [4] it was 6.48; in series [7], 8.80; in the series on HCC827 [1], 7.53; in the series with A549 it was below 5.00. In the series on HCC827 [8], the TGI entry is “Active”. Moreover, the results for the “Ratio IC50” value in series [3] and in series [5] were above 340 and 170, respectively. Moreover, the inhibition entry in series [9] is “Dose-dependent effect”. The Activity result with Mus musculus is given as “Non-Toxic”. Further, the Emax at 1 µM with HCC827 [2] turned out to be 81%.

For the compound `CN1CCN(c2ccc(Nc3ncc4nc(Sc5ccccc5)n(C5CCOCC5)c4n3)cc2)CC1`, the pIC50 in the series with NCI-H1975 is 5.65; in series [4], 6.05; with HCC827 [1], 7.37; with A549 it was 5.53. Moreover, the “Ratio IC50” value was 69 in [3] and 53 in series [5].

As for `CN(C)CCOc1ccc(Nc2ncc3nc(Sc4cccc(F)c4)n(C4CCOCC4)c3n2)cc1`, the negative logarithm of the IC50 (pIC50) was 5.56 in the series on NCI-H1975, 6.09 in [4], 7.29 with HCC827 [1] and 5.47 with A549. Besides, the results for the “Ratio IC50” value in series [3] and in [5] were 65 and 54, respectively.

`CN1CCN(c2ccc(Nc3ncc4nc(Sc5ccccc5)n(CC5CC5)c4n3)cc2)CC1` showed a negative logarithm of the IC50 (pIC50) in the series with HCC827 [1] of 6.18.

In the series on HCC827 [1], `CN(C)CCN(C)c1ccc(Nc2ncc3nc(Sc4ccccc4)n(C4CCOCC4)c3n2)cc1` had a pIC50 of 6.30.

For the compound `CN1CCN(c2ccc(Nc3ncc4nc(Sc5ccccc5)n(C5CC5)c4n3)cc2)CC1`, the negative-log IC50 (pIC50) in the series on HCC827 [1] was 6.52.

Consider `CN(C)CCOc1ccc(Nc2ncc3nc([S+]([O-])c4cccc(F)c4)n(C4CCOCC4)c3n2)cc1` (stereo not drawn), for which the pIC50 in the series with HCC827 [1] is 6.45.

Take `CN1CCN(c2ccc(Nc3ncc4nc([S+]([O-])c5ccccc5)n(C5CCCC5)c4n3)cc2)CC1` (stereo not drawn): the pIC50 was 5.29 in the series on NCI-H1975, 7.19 in the series on HCC827 [1] and below 5.00 with A549. For the same compound, the “Ratio IC50” value in [3] is above 154; in [5], 79.

In the series with HCC827 [1], `CC(C)n1c([S+]([O-])c2ccccc2)nc2cnc(Nc3ccc(N4CCN(C)CC4)cc3)nc21` (stereo not drawn) showed a pIC50 of 6.67.

The compound `CN1CCC(Oc2ccc(Nc3ncc4nc(Sc5ccccc5)n(C5CCOCC5)c4n3)cc2)CC1` gave a negative-log IC50 (pIC50) in the series with HCC827 [1] of 6.85.

Take `CN1CCN(c2ccc(Nc3ncc4nc(Sc5ccccc5)n(C5CCCC5)c4n3)cc2)CC1`: the pIC50 with NCI-H1975 is 5.25; in the series on HCC827 [1] it was 7.29; with A549, 6.63. The “Ratio IC50” value was found to be 5 in [3] and 109 in series [5].

In turn, `CN1CCN(c2ccc(Nc3ncc4nc(Nc5ccccc5)n(C5CCCC5)c4n3)cc2)CC1` had a negative logarithm of the IC50 (pIC50) in the series with HCC827 [1] of 7.44. In the series with HCC827 [2], this compound gave an Emax at 1 µM of 70%.

Regarding `CN1CCN(c2ccc(Nc3ncc4nc([S+]([O-])c5ccccc5)n([C@H]5CC[C@H](O)CC5)c4n3)cc2)CC1` (stereo partly drawn), in the series on HCC827 [1], the pIC50 is 6.57.

As to `CN(C)CCN(C)c1ccc(Nc2ncc3nc([S+]([O-])c4ccccc4)n(C4CCOCC4)c3n2)cc1` (stereo not drawn), the negative-log IC50 (pIC50) in the series on HCC827 [1] was 5.88.

`CN1CCC(Oc2ccc(Nc3ncc4nc([S+]([O-])c5ccccc5)n(C5CCOCC5)c4n3)cc2)CC1` (stereo not drawn): in the series with HCC827 [1], the negative-log IC50 (pIC50) is 6.07.

The compound `CN1CCN(c2ccc(Nc3ncc4nc([S+]([O-])c5ccccc5)n(CC5CC5)c4n3)cc2)CC1` (stereo not drawn) gave a negative logarithm of the IC50 (pIC50) in the series on HCC827 [1] of 6.08.

In the series on HCC827 [1], `CN1CCN(c2ccc(Nc3ncc4nc([S+]([O-])Cc5cccnc5)n(C5CCCC5)c4n3)cc2)CC1` (stereo not drawn) had a pIC50 of 5.63.

Turning to `CN(C)C1CCN(c2ccc(Nc3ncc4nc([S+]([O-])c5ccccc5)n(C5CCOCC5)c4n3)cc2)CC1` (stereo not drawn), the negative-log IC50 (pIC50) in the series on HCC827 [1] is 5.89.
